Here are results for 22 compounds from ChEMBL document CHEMBL4627283, “Discovery and optimization of 4-oxo-2-thioxo-thiazolidinones as NOD-like receptor (NLR) family, pyrin domain-containing protein 3 (NLRP3) inhibitors” (Bioorg Med Chem Lett, 2020).

Each structure is given as a SMILES string. Where only a bound is given, the exact number is not on record here.

Series [1] addresses T1, NACHT, LRR and PYD domains-containing protein 3 (Homo sapiens, UniProt Q96P20). As to the kind of experiment: Inhibition of NLRP3 inflammasome (unknown origin) activation in LPS-primed bone marrow derived macrophage cells at 10 uM in presence of mono sodium urate relative to control.
The target in series [2] is Cystic fibrosis transmembrane conductance regulator (Homo sapiens) (UniProt P13569). Nature of the series: Inhibition of CFTR in human HT-29 cells assessed as effect on intracellular chloride efflux at 20 uM relative to control. The format is cell-based.
Series [3] has as its target T1, NACHT, LRR and PYD domains-containing protein 3. As to the kind of experiment: Inhibition of NLRP3 inflammasome (unknown origin) activation in LPS-primed bone marrow derived macrophage cells assessed as effect on IL-1beta production in presence of nigericin by ELISA. Summed up: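 BMDMs pretreated with varied doses of compound, then LPS-primed and stimulated with nigericin; IL-1β in supernatant by ELISA, normalized to DMSO-treated control; IC50 given as mean ± SD.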

The species entered for another series is Homo sapiens. Nature of the series: Selectivity index, ratio of inhibition of NLRP3 inflammasome (unknown origin) activation in bone marrow derived macrophage cells at 10 uM to inhibition of CFTR in human HT-29 cells at 20 uM. The series is classed as cell-based. Summed up:
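Selectivity index: % NLRP3 inhibition in BMDMs at 10 μM divided by % CFTR inhibition in HT29 cells at 20 μM.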

Series [4] is described as follows: Half life in human liver microsomes in presence of NADPH. The series is classed as ADME, Microsome. Summed up:
(§1)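 Stability in human and mouse liver microsomes incubated with an NADPH regenerating system; half-life (min) and hepatic clearance (mL/min/kg) determined.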

Series [5] is described as follows: Clearance in human liver microsomes in presence of NADPH. The format is ADME, Microsome. Summed up:
as §1

Series [6] can be described thus: Half life in mouse liver microsomes in presence of NADPH. The format is ADME, Microsome. Summed up: as §1
Series [7] is described as follows: Clearance in mouse liver microsomes in presence of NADPH. The format is ADME, Microsome. In outline: as §1
Series [8] concerns the target T1, NACHT, LRR and PYD domains-containing protein 3. As to the kind of experiment: Inhibition of NLRP3 inflammasome (unknown origin) assessed as suppression of mono sodium urate-induced caspase 1 activation by immunoblot analysis. Summed up: (§2)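 LPS-primed BMDMs treated with graded doses of test compound, then stimulated with MSU; IL-1β and cleaved caspase-1 (p20) in culture supernatants detected by immunoblot.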

For series [9] the target is unchanged. Nature of the series: Inhibition of NLRP3 inflammasome (unknown origin) assessed as suppression of mono sodium urate-induced IL-1beta level by immunoblot analysis. In outline:
as §2

T1 sequence (Q96P20 whole entry, the tested form may be a part): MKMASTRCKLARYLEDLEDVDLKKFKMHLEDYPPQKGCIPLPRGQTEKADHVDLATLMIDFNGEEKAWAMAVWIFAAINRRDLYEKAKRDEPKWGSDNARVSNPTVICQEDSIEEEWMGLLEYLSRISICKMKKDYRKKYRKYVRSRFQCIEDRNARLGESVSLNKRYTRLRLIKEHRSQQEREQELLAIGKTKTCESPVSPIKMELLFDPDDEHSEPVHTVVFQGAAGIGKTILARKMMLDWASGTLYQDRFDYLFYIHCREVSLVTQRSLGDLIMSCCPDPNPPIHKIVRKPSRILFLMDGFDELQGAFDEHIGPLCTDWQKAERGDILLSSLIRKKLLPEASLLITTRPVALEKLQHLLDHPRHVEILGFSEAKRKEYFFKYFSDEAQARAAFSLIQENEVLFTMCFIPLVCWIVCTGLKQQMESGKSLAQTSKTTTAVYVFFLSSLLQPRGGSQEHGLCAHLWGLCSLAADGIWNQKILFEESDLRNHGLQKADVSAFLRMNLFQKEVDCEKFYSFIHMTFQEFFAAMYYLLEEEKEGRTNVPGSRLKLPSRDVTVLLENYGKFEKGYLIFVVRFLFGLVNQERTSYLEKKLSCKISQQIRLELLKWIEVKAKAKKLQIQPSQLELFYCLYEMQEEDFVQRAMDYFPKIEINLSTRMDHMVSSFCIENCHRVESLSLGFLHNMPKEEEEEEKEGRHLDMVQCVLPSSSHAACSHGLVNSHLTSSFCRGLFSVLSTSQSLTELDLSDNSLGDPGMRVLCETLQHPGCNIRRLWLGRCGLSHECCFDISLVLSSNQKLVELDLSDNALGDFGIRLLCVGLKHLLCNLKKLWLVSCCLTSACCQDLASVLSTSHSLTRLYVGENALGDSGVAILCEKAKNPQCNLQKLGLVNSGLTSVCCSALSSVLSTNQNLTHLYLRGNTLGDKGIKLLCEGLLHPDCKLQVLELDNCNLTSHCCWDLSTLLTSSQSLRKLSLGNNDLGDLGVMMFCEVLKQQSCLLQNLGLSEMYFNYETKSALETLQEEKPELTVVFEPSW
Cystic fibrosis transmembrane conductance regulator (Homo sapiens), sequence (P13569 whole entry, looked up, the tested form may be a part): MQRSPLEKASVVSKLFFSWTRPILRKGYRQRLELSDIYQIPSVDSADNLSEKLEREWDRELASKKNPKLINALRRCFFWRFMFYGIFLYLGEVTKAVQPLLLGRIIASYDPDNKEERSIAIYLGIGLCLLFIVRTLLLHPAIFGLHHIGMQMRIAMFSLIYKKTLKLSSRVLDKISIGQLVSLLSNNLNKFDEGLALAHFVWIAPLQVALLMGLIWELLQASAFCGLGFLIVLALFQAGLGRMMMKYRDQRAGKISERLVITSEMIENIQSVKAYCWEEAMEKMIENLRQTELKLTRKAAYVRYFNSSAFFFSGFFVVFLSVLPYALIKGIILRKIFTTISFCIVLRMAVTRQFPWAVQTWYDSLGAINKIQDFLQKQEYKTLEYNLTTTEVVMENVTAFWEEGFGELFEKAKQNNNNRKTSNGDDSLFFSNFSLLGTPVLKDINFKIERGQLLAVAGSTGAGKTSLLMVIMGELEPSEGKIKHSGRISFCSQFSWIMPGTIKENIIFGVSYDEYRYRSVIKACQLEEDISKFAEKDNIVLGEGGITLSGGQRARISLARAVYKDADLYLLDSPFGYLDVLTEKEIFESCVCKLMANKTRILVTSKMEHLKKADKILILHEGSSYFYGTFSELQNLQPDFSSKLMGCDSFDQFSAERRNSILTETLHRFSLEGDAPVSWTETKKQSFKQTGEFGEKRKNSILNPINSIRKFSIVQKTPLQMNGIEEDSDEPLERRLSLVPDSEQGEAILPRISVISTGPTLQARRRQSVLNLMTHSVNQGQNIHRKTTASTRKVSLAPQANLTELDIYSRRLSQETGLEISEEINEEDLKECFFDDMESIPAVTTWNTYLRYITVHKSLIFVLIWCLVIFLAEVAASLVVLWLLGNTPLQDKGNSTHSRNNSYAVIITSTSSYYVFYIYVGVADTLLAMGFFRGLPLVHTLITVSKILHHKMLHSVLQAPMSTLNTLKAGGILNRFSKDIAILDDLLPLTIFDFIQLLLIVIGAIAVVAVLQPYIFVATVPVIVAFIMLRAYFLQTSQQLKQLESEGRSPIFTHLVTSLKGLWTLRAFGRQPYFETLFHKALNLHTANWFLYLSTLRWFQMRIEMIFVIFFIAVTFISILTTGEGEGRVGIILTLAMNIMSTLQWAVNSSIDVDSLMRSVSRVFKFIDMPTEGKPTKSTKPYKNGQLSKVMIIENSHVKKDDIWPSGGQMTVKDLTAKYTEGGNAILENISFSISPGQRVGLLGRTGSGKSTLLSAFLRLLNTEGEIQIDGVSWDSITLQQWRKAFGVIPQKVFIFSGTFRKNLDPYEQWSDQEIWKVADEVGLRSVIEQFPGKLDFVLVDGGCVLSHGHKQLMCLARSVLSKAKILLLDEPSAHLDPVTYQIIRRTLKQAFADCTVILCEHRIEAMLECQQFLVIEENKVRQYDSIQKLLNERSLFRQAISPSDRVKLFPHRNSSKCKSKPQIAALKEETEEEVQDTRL

Turning to `O=C1S/C(=C\c2ccc(-c3nnn[nH]3)cc2)C(=O)N1Cc1cccc(C(F)(F)F)c1`, the inhibition in [1] is 63%; in [2] it was more than 10%. The IC50 in series [3] is 5.61 µM.
On to `O=C1/C(=C/c2ccc(-c3nnn[nH]3)cc2)SC(=S)N1Cc1cccc(C(F)(F)F)c1`, for which, in series [1], the inhibition is 67%. The 50% inhibitory concentration (IC50) in series [3] was 5.58 µM.
In the case of `O=C(O)c1ccc(/C=C2\SC(=S)N(Cc3cccc(OC(F)(F)F)c3)C2=O)cc1`, the inhibition was 29% in [1] and 12% in series [2]. In addition, the IC50 in [3] was more than 10 µM.
For `O=C(c1ccc(/C=C2\SC(=S)N(c3cccc(C(F)(F)F)c3)C2=O)cc1)N1CCC(O)CC1`, the inhibition came to 80% in series [1] and 72% in [2]. Further, the Selectivity Index in the series listed under Homo sapiens was found to be 1.11. The IC50 in series [3] was 2.44 µM. Besides, the half-life was 44.1 min in series [4] and 4 min in series [6]. The results for the CLhep predicted in series [5] and in series [7] were 10.3 mL/min/kg and 82.4 mL/min/kg, respectively.
On to `O=C(O)c1ccc(/C=C2\SC(=S)N(Cc3ccc(-c4ccccc4)cc3)C2=O)cc1`, for which the inhibition in [1] stood at 73%; in series [2], 11%. In addition, the half-maximal inhibitory concentration (IC50) in series [3] was 7.63 µM.
Consider `O=C(O)c1ccc(/C=C2\SC(=S)N(CCCc3cccc(C(F)(F)F)c3)C2=O)cc1`, for which the inhibition in [1] turned out to be 68%. The half-maximal inhibitory concentration (IC50) in series [3] turned out to be 4.32 µM.
For `O=C(Nc1ccccc1)c1ccc(/C=C2\SC(=S)N(c3cccc(C(F)(F)F)c3)C2=O)cc1`, the results for the inhibition in [1] and in series [2] were 32% and 27%, respectively. The Selectivity Index in the series filed under Homo sapiens turned out to be 1.19. In addition, the half-maximal inhibitory concentration (IC50) in series [3] is more than 10 µM.
Take `CN1CCN(C(=O)c2ccc(/C=C3\SC(=S)N(Cc4cccc(C(F)(F)F)c4)C3=O)cc2)CC1`: the inhibition in [1] worked out at 35%; in series [2], 10%. Besides, the IC50 in series [3] was more than 10 µM.
On to `CC(C)NCC(O)COc1cccc2ccccc12` (stereo unspecified) [PROPRANOLOL], for which the half-life worked out at 15.6 min in [4] and 1.7 min in series [6]. In addition, the CLhep predicted in series [5] was 15.3 mL/min/kg; in [7], 86.6 mL/min/kg.
Turning to `O=C(O)c1ccc(/C=C2\SC(=S)N(CCc3cccc(C(F)(F)F)c3)C2=O)cc1`, the inhibition in series [1] was 74%; in [2], more than 10%. Besides, the concentration for half-maximal inhibition (IC50) in [3] was 5.91 µM.
Regarding `CN1CCN(C(=O)c2ccc(/C=C3\SC(=S)N(c4cccc(C(F)(F)F)c4)C3=O)cc2)CC1`, the inhibition in series [1] amounted to 81%; in series [2], 77%. Further, the Selectivity Index in the series listed under Homo sapiens turned out to be 1.05. Besides, in [3], the IC50 was 2.69 µM. In addition, the half-life in [4] was found to be 15.6 min; in [6] it was 1.7 min. Further, the CLhep predicted in series [5] is 15.3 mL/min/kg; in [7], 86.6 mL/min/kg.
With `O=C(O)c1ccc(/C=C2\SC(=S)N(Cc3cccc(F)c3)C2=O)cc1`, the inhibition was 63% in [1] and more than 10% in series [2]. The half-maximal inhibitory concentration (IC50) in series [3] amounted to 3.52 µM.
Take `O=C(O)c1ccc(/C=C2\SC(=S)N(c3cccc(C(F)(F)F)c3)C2=O)cc1`: the inhibition in series [1] was 71%; in [2], 86%; in [8], “Dose-dependent effect”; in [9], “Dose-dependent effect”. For the same compound, in the series filed under Homo sapiens, the Selectivity Index was 0.83. Further, the IC50 in series [3] was found to be 6.39 µM. The half-life was 277 min in series [4] and 12.6 min in series [6]. Besides, the results for the CLhep predicted in series [5] and in series [7] were 2.8 mL/min/kg and 69.8 mL/min/kg, respectively.
Regarding `O=C(O)c1ccc(/C=C2\SC(=S)N(Cc3cccnc3)C2=O)cc1`, the inhibition in [1] is 63%; in series [2], more than 10%. In series [3], the 50% inhibitory concentration (IC50) amounted to 6.27 µM.
Turning to `O=C(c1ccc(/C=C2\SC(=S)N(c3cccc(C(F)(F)F)c3)C2=O)cc1)N1CCOCC1`, the inhibition in series [1] came out at 81%; in series [2], 74%. Moreover, the Selectivity Index in the series listed under Homo sapiens came out at 1.09. Also, the IC50 in series [3] was 2.74 µM. Also, the half-life in [4] and in series [6] was more than 145 min throughout. Besides, the CLhep predicted in series [5] is less than 4.7 mL/min/kg; in series [7] it was less than 20.7 mL/min/kg.
In the case of `O=C(O)c1ccc(/C=C2\SC(=O)N(Cc3cccc(C(F)(F)F)c3)C2=O)cc1`, the inhibition was found to be 67% in series [1] and 23% in series [2]. For the same compound, the IC50 in series [3] is 5.96 µM.
Regarding `O=C1/C(=C/c2ccc(-c3nnn[nH]3)cc2)SC(=S)N1CCc1cccc(C(F)(F)F)c1`, the inhibition in [1] was 67%. In addition, the IC50 in [3] is 6.5 µM.
Regarding `O=C1/C(=C/c2ccc(-c3nnn[nH]3)cc2)SC(=S)N1CCCc1cccc(C(F)(F)F)c1`, the inhibition in [1] was 72%; in series [2], more than 10%. In addition, in series [3], the IC50 worked out at 4.85 µM.
Regarding `CN1CCN(C(=O)c2ccc(/C=C3\SC(=S)N(c4cccc([N+](=O)[O-])c4)C3=O)cc2)CC1`, the results for the inhibition in series [1] and in series [2] were 81% and 66%, respectively. The Selectivity Index in the series filed under Homo sapiens was determined as 1.23. Further, the IC50 in series [3] was 2.98 µM. The half-life in series [4] came to 13.8 min; in series [6], 1.8 min. The figures for the CLhep predicted in [5] and in series [7] were 15.8 mL/min/kg and 86.5 mL/min/kg, respectively.
Regarding `CN1CCN(C(=O)c2ccc(/C=C3\SC(=S)N(c4cccc(OC(F)(F)F)c4)C3=O)cc2)CC1`, the inhibition was 76% in series [1] and 69% in series [2]. Moreover, the Selectivity Index in the series listed under Homo sapiens stood at 1.1. In series [3], the IC50 was determined as 2.57 µM. Besides, the values for the half-life in series [4] and in series [6] were 27.1 min and 3.7 min, respectively. For the same compound, the CLhep predicted was 12.8 mL/min/kg in series [5] and 83 mL/min/kg in series [7].
With `C[C@]12CC[C@H]3[C@@H](CCC4=CC(=O)CC[C@@]43C)[C@@H]1CC[C@@H]2O` [TESTOSTERONE], the half-life in series [4] came to 277 min. Besides, the CLhep predicted in series [5] was 2.8 mL/min/kg.
As to `O=C(c1ccc(/C=C2\SC(=S)N(c3cccc(OC(F)(F)F)c3)C2=O)cc1)N1CCOCC1`, the inhibition was determined as 75% in series [1] and 68% in series [2]. Besides, the Selectivity Index in the series listed under Homo sapiens stood at 1.1. Also, in [3], the IC50 turned out to be 3.18 µM. Moreover, the half-life was determined as 187 min in [4] and 23.9 min in series [6]. Also, the results for the CLhep predicted in series [5] and in series [7] were 3.9 mL/min/kg and 58.1 mL/min/kg, respectively.
